Compound activity deposited in PubChem BioAssay by Johns Hopkins Ion Channel Center.
TRPC4 agonist: opens the mouse TRPC4 cation channel. HEK293 TRPC4beta/mu-opioid, Fluo4 calcium fluorescence; active compounds read high. B-score at 10 µM. 310,000 tested, 0.49% active;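 active = B-score above 5 SD of library B-scores, and initial fluorescence ratio not above library mean plus 5 SD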;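 note: positive B-score marks a calcium rise read as TRPC4 activation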
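Assay system: HEK293 stable line with TRPC4beta plus mu-opioid receptor; schedule: 45 min room-temperature Fluo4 loading, 110 s read; technique: kinetic Fluo4 calcium fluorescence; evaluation: integrated baseline-normalised fluorescence ratio, converted to per-well B score; controls: buffer (low) and maximal DAMGO (high)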
TRPC4 PAM: allosterically enhances the mouse TRPC4 cation channel; Q9QUQ5; HEK293 TRPC4beta/mu-opioid, DAMGO EC20, Fluo-4 Ca2+ flux; active compounds read high; B-score at 10 µM; 310,000 tested, 0.42% active; AID 2227;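 active = B-score of calcium response area above 5 SD of library B-scores, with initial fluorescence ratio within 5 SD of library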;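 note: B-score of integrated fluorescence ratio over time as area under calcium response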
TRPC6 activator: activates the mouse TRPC6 cation channel. Q61143. HEK293-TRPC6 membrane potential dye fluorescence; active compounds read high. B-score at 10 µM. 310,000 tested, 0.13% active. AID 2550;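 active = B-score of the integrated fluorescence ratio above library mean plus 3 SD, and starting fluorescence ratio within library mean plus 5 SD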;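 note: higher score means more depolarization so channel activation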
TRPC6 inh: blocks the mouse TRPC6 cation channel | Q61143 | HEK293-TRPC6, membrane potential dye, ACh-evoked depolarization; active compounds read low | B-score at 10 µM | 310,000 tested, 1.1% active | AID 2553;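 active = B-score under library mean minus 3 SD, initial fluorescence not abnormally high, positive integrated signal ratio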;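 note: B-score derived from integrated fluorescence ratio over the kinetic read; more negative B-score means stronger inhibition of depolarization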
TRPC4 block: inhibitors of mouse TRPC4 channel. Q9QUQ5. HEK293 TRPC4beta/mu-opioid, DAMGO-evoked Fluo4 calcium flux; active compounds read low. B-score at 10 µM. 300,000 tested, 0.39% active. AID 2247;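 active = B-score over 3 SD under the library average, no early fluorescence shift, positive overall ratio signal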
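Material: HEK293 cells with stable TRPC4beta plus mu-opioid receptor expression; probe or stimulus: DAMGO in two steps, submaximal then maximal; technique: Fluo4 calcium fluorescence by kinetic imaging, 5 s 1 Hz baseline; measure: integrated fluorescence ratio relative to baseline, converted to per-well B score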
Active calls of the source: *; i = inactive. Compounds with a hit are over-represented: about 2.3% of the library has one in this group of screens.

SMILES	TRPC4 agonist	TRPC4 PAM	TRPC6 activator	TRPC6 inh	TRPC4 block
NC(=O)c1ccc(Oc2ccc3c(c2)CCC3)c([N+](=O)[O-])c1	i	24*	i	i	i
O=C1C2C3C=CC(C4CC34)C2C(=O)N1Cc1ccco1 (stereo not given)	i	i	i	i	i
O=C(O)CCc1cc(I)c(Oc2ccc(O)c(I)c2)c(I)c1	59*	i	i	i	i
CCCC(=O)N1CCc2cc(-c3nc(N)sc3C)ccc21	101*	i	i	i	i
CC(C)n1ncc(N2CCOCC2)c(Cl)c1=O	i	i	i	i	i
COc1ccccc1C(=O)NNC(=O)C1CCCO1 (stereo not given)	i	i	i	i	i
CCCCCN=C(N)N/N=C/c1c[nH]c2ccc(OC)cc12	66*	i	i	i	i
COC(=O)C1=C(COc2ccccc2)NC(=O)NC1c1ccc(Cl)cc1 (stereo not given)	i	11*	i	i	i
C/C(Cc1nnn(-c2cc(C)on2)n1)=N\O	i	i	i	i	i
Clc1ccc2c(N3CCOCC3)ccnc2c1	i	i	i	i	i
CN1C2CCC1CC(OC(=O)c1c[nH]c3ccccc13)C2 (stereo not given)	i	i	i	i	i
CN(C)CCCN(C(=O)c1ccc(C(=O)c2ccccc2)cc1)c1nc2ccc(F)cc2s1	121*	i	i	i	i
CCOC(=O)C1(CCOc2ccccc2)CCN(Cc2ccc(OC)cc2)CC1	94*	i	i	i	i
O=C(CCSCCc1ccccn1)Nc1ccc(Br)cn1	i	i	i	i	i
O=C(Nc1nnc(-c2ccccc2Cl)o1)c1nc2ccccc2s1	185*	i	i	i	i
COCCOC(=O)C1=C(C)N=C2SCCC(=O)N2C1c1cccc(Br)c1 (stereo not given)	i	i	i	i	i
COc1ccc(CCNCC(O)COc2ccc(OC)cc2C(C)(C)C)cc1 (stereo not given)	i	16*	i	i	i
CCN(CCCNS(=O)(=O)c1cc(-c2cc(C)no2)ccc1C)Cc1ccccc1	175*	i	i	i	i
COc1ccc(Br)cc1CN1CCC(N2CCCC2)CC1	i	17*	i	i	i
CS(=O)(=O)NCCNc1ccc(Cl)cc1[N+](=O)[O-]	i	i	i	i	i
O=C(NCCO)C(=O)NCC1CCCN1S(=O)(=O)c1cccs1 (stereo not given)	i	i	i	i	i
O=C1NCN(c2ccccc2)C12CCN(CCCC(c1ccc(F)cc1)c1ccc(F)cc1)CC2	116*	i	i	i	i
COC(=O)CC(NC(=O)CN1CCN(c2ccc(F)cc2)CC1)c1cccc(F)c1 (stereo not given)	i	i	i	i	i
Cc1ccc(OCC(=O)NNC(=S)NC(=O)C(C)(C)C)c(Br)c1	235*	i	i	i	i
CC(=O)Nc1cc(NC(C)=O)cc(C(=O)NC(C)(C)C)c1	i	i	i	i	i
O=C(O)CC(CC(=O)NCC(O)c1ccccc1)c1ccccc1 (stereo not given)	i	i	i	i	i
CCNC(=S)N1CCC(C(O)(c2ccccc2)c2ccccc2)CC1	100*	i	i	i	-6*
Cc1n[nH]c(C)c1CCCCOc1ccccc1	i	i	i	i	-7*
Cc1ccc(-n2cc(CN3CCC(O)(c4ccccn4)CC3)c(-c3ccc(F)cc3)n2)cc1	77*	i	i	i	i
CCOC(=O)c1cnc2ccccc2c1NCc1ccco1	i	i	i	i	-6*
